Source: the RNAGym collection of RNA variant scans (doi:10.1126/science.aae0568)
Fewer inactive variants are shown than the library holds.

B1: tRNA (parent)
chain: GUUCCGUUGGCGUAAUGGUAACGCGUCUCCCUCCUAAGGAGAAGACUGCGGGUUCGAGUCCCGUACGGAACG

Variants of: B1
Assay: yeast fitness relative to wild type (ratio to wild type); higher = fitter; tRNA-Arg(CCU), competitive growth, 37 C, YPD
Summary of the method: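 Variants of the tRNA-Arg(CCU) gene, chemically synthesised with a 3% per-site mutation rate at 69 sites, were placed at the native genomic locus in Saccharomyces cerevisiae. The pooled strains were competed in YPD at 37°C for 24 hours in six parallel replicates. Gene amplicons from the start population and from each end population were read by 100-nucleotide paired-end sequencing. Darwinian fitness relative to wild type came from changes in genotype frequencies; genotypes needed ≥ 100 starting reads, and estimates < 0.5 were set to 0.5.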

First: GUUCCGUUGGCGUAAUGGAAUCGAGUCCCCCUCCUAAGGAGAAGACUGCGGGUUCGAGUCCCGUACGGAACG [U19A A21U C24A U28C]
Second: GUUCCGUUGGCGUAAUGCUAACGCGUCUCCCUCCUAAGGAGAAGACUGCGGGUUCGAGUCCCGAACGGAACG [G18C U64A]
The yeast fitness of the first is lower: at most 0.5 for the first, 0.593 for the second.

First: GUUCCGUUGGCGUAAUGGAACCGCGUCUCCGUCCUAAGGAAACGACUGCGGGUUCGAGUCCCGUACGGAACG [U19A A21C C31G G41A A43C]
Second: GUUCCGUUGGCGUAAUGCUAACGCGUCUCCCUCCAAAGGAGAAGCCUGCGGGUUCGAGUCCCGUACGGAACG [G18C U35A A45C]
The yeast fitness of the first is lower: at most 0.5 for the first, 0.671 for the second.

GUUCCGUUGGCGUAAUGGAGACGCGUCUCCCUCCUAAGGAGAAGACUGUGGGUUCGAGCCCGGUACGGAACG [U19A A20G C49U U59C C62G] and GUUCCGUUGGCGUAAUGUUAACGCGUCUCCCUUUUAAGGAGAAGACUGCGGGUUCGAGUCCCGUAAGGACCG [G18U C33U C34U C66A A70C] cannot be ordered by yeast fitness: at most 0.5 for the first, at most 0.5 for the second.

GUUCCGUUGGCGUAAUGGAAGCGCGUCUCCCUCCUAAGGAGACGACUGCGCGUUCGAGUCCCGUACGCAACG [U19A A21G A43C G51C G68C] and GUUCCGUUGGCGUAAUGCUAACGCGCCUCCCUCCUAAGGAGAAGACUGCCGGUUCGAGUCCCGUACGGAACG [G18C U26C G50C] cannot be ordered by yeast fitness: at most 0.5 for the first, at most 0.5 for the second.

Going from GUUCCGUUGGCGUAAUGCUAACGCGUCUCCCUCCUAAGGAGAAGACUGCGGGGUCGAGUACCGUACGGAACG [G18C U53G C60A] to GUUCCGUUGGCGUAAUGUUAACGCGACUCCCUCCUAAGGAGAAGACUGCGGGUUCAAGUCCCGUACAGAACG [G18U U26A G56A G67A], the yeast fitness rises from at most 0.5 to 0.578.

Compared with GUUCCGUUGGCGUAAUGUUAACGCGACUCCCUCCUAAGGAGAAGACUGCGGGUUCGAGUCCCGUACGGAACG [G18U U26A], GUUCCGUUGGCGUAAUGCUAACGCGUCUCCCUCCUAAUGAGAAGACUGCGAGUUCGAGUCCCGUACGGAACG [G18C G38U G51A] is lower in yeast fitness: 0.623 for the first, at most 0.5 for the second.

Going from GUUCCGUUGGCGUAAUGCUAACGCGUCGCCCUCCUAAGGAGAAGACUGCGGGUUCGAGUCCCGUACGGAACG [G18C U28G] to GUUCCGUUGGCGUAAUGUUAACGCGUCUCCCUCCUAAGGAGAAGACUGCGGGUUCGAGUCCCGUACGGAACG [G18U], the yeast fitness rises from 0.727 to 0.844.

Going from GUUCCGUUGGCGUAAUGCUAACGCGUCUCCCUCCUAAGGAGAAGACUGCGGGUUCGAGUCCCGUACGAAACG [G18C G68A] to GUUCCGUUGGCGUAAUGCUAACGCCUCGCCCUCCUAAGGAGGAGACUGUGGGUUCGUGUCCCGUACGGAACG [G18C G25C U28G A42G C49U A57U], the yeast fitness falls from 0.619 to 0.557.

GUUCCGUUGGCGUAAUGCAAACGCGUCGCCCUCCUAAGGCGAAGACUGCGGGUUCGAGUCCGGUAGGGAACG [G18C U19A U28G A40C C62G C66G] and GUUCCGUUGGCGUAAUGCUAACGCGUCUCCCGCCUAAGGAGAAGACUGCGGGUUCGCGUCCUGUACGGAACG [G18C U32G A57C C62U] cannot be ordered by yeast fitness: at most 0.5 for the first, at most 0.5 for the second.

Compared with GUUCCGUUGGCGUAAUGGAAUCGAGUCCCCCUCCUAAGGAGAAGACUGCGGGCUCGAGUGCCGUACGGAACG [U19A A21U C24A U28C U53C C60G], GUUCCGUUGGCGUAAUGCUAACGCGUCUCCCUCCUAAGGAGAAGACUGCGAGUUCGAGUCCCGUAAGGAACG [G18C G51A C66A] is higher in yeast fitness: at most 0.5 for the first, 0.537 for the second.

GUUCCGUUGGCGUAAUGCUAACGCGUCUCCCUCCUAAGGAACAGACUGCCGGUUCGAGUCCCGUACGGAGCG [G18C G41A A42C G50C A70G] and GUUCCGUUGGCGUAAUGCCAACGCGUCUAGCUCCUAAGGAGAAGACUGCGGGUUCGAGUCCCGUACGGAACG [G18C U19C C29A C30G] cannot be ordered by yeast fitness: at most 0.5 for the first, at most 0.5 for the second.

GUUCCGUUGGCGUAAUGGAGACGCGUCUACCUCCUAAGGCGAAGACUGCCGGUUCGAGUCCCGUACGGAACG [U19A A20G C29A A40C G50C] and GUUCCGUUGGCGUAAUGGAAACGCGUCUCCCUCCUCAGGGGAAGACUGCGGGUUCGCGUCCCGUACGGAACG [U19A A36C A40G A57C] cannot be ordered by yeast fitness: at most 0.5 for the first, at most 0.5 for the second.

First: GUUCCGUUGGCGUAAUGCUAACGCGUCUCCCUCCUAAGGAGAAAACUGCGGGUUCGAGUCCCGUACGAAACG [G18C G44A G68A]
Second: GUUCCGUUGGCGUAAUGCUAACGCGUCUCCCUCCUAAGGAGAACACUGCGGGUUCGAGUCCCGUACGGAACG [G18C G44C]
The yeast fitness of the first is lower: at most 0.5 for the first, 0.637 for the second.

First: GUUCCGUUGGCGUAAUGCUAACGCGUCUCCCUCCUAAGGAGAAUACUGCGGGUUCGAGUCCCGUACGGAACG [G18C G44U]
Second: GUUCCGUUGGCGUAAUGUUAACGCGACUCCCUCCUAAGGAGAAGACUGCGGGUUCGAGUCCCGUACGGUACG [G18U U26A A69U]
The yeast fitness of the first is higher: 0.554 for the first, at most 0.5 for the second.

Going from GUUCCGUUGGCGUAAUGCUAACGCAUCUCCCUCCUAACGAAAAGACUGCGGGUUCGAGUCCCGUACGGAACG [G18C G25A G38C G41A] to GUUCCGUUGGCGUAAUGGAUACGCGUCUCCCUCCUAAGGAGAAGACUGCGCGUUCGAGUCCCGUACGGAACG [U19A A20U G51C], the yeast fitness rises from at most 0.5 to 0.836.

GUUCCGUUGGCGUAAUGCAAACGCGUCGCCCUCCUAAGGCGAAGACUGCGGGUUCGAGUCCCGUACGGAACG [G18C U19A U28G A40C] and GUUCCGUUGGCGUAAUGCUAACGCGUCUCCCUCCUAAGGAGAAGACUGCGGGCUCGCGUCCCGUACGGAACG [G18C U53C A57C] cannot be ordered by yeast fitness: at most 0.5 for the first, at most 0.5 for the second.

GUUCCGUUGGCGUAAUGCGAACGCGUUUCCCUCCUAAGGAGAUGACUGCGGGUUCGAGUCCCGUACGGAACG [G18C U19G C27U A43U] and GUUCCGUUGGCGUAAUGUUAACGUGUCUCCCUCCUAAGGAGAAGACUGCGGGUUCGAGUCCCGUACGGUACG [G18U C24U A69U] cannot be ordered by yeast fitness: at most 0.5 for the first, at most 0.5 for the second.

Going from GUUCCGUUGGCGUAAUGCUAACGCGUCUCCCUCCAAAGGAGAAGACUGCGGGUUCGAGUCCCGUCCGGAACG [G18C U35A A65C] to GUUCCGUUGGCGUAAUGUUUACGCGUCUCCCUCCUAAGGAGAAGACUGCGGGUUCGAGUCCCGUACGGAACG [G18U A20U], the yeast fitness rises from at most 0.5 to 0.722.

With GUUCCGUUGGCGUAAUGCUAACGCGUCUCCCUCCGAAGGACAAGACUGCGGGUUCGAGUCCCGUAGGGAACG [G18C U35G G41C C66G] the yeast fitness was at most 0.5.
